Data reported in ChEMBL document CHEMBL5136969, “A niclosamide-tobramycin hybrid adjuvant potentiates cefiderocol against P. aeruginosa” (2021).
≈ marks a conversion by molar mass, not a printed value. Calls of active or inactive are those of the source.

Key:
Acinetobacter baumannii = assay: Potentiation of moxifloxacin-induced antibiotic activity against Acinetobacter baumannii ATCC 17978 assessed as MIC fold reduction at 8 ug/ml after 18 hrs by microbroth dilution method; type: functional; settings: dose 8 µg/ml
How it was run: (§1)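 Adjuvant held at a fixed 8 μg/mL while the antibiotic was 2-fold serially diluted in Mueller-Hinton broth (MHB), per CLSI microbroth dilution. Overnight cultures were adjusted in saline to 0.5 McFarland, then diluted 1:50 in MHB to about 5 × 10^5 CFU/mL final, and incubated 18 h at 37 °C. MIC was the lowest concentration with no visible turbidity, confirmed at 590 nm. Fold potentiation = MIC alone / MIC with adjuvant.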

Pseudomonas aeruginosa [1] = assay: Potentiation of piperacilin-induced antibiotic activity against Pseudomonas aeruginosa PAO1 assessed as MIC fold reduction at 8 ug/ml after 18 hrs by microbroth dilution method; type: functional; settings: dose 8 µg/ml
Escherichia coli [2] = assay: Potentiation of cefiderocol-induced antibiotic activity against Escherichia coli ATCC 25922 assessed as MIC fold reduction at 8 ug/ml after 18 hrs by microbroth dilution method; type: functional; settings: dose 8 µg/ml
How it was run: (§2)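 Initial screen in MHB using a fixed 8 μg mL−1 of adjuvant combined with each antibiotic under 2-fold dilution. Broth microdilution used about 5 × 10^5 CFU/mL at 37 °C for 18 h, with visible turbidity read and confirmed at 590 nm. Fold-potentiation = antibiotic MIC alone ÷ antibiotic MIC with adjuvant.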

Pseudomonas aeruginosa [3] = assay: Potentiation of ceftolozane-induced antibiotic activity against Pseudomonas aeruginosa PAO1 assessed as MIC fold reduction at 8 ug/ml after 18 hrs by microbroth dilution method; type: functional; settings: dose 8 µg/ml; how it was run: as §1
Pseudomonas aeruginosa [4] = assay: Potentiation of doxycycline-induced antibiotic activity against Pseudomonas aeruginosa PAO1 assessed as MIC fold reduction at 8 ug/ml after 18 hrs by microbroth dilution method; type: functional; settings: dose 8 µg/ml; how it was run: as §1
Pseudomonas aeruginosa [5] = assay: Potentiation of rifampicin-induced antibiotic activity against Pseudomonas aeruginosa PAO1 assessed as MIC fold reduction at 8 ug/ml after 18 hrs by microbroth dilution method; type: functional; settings: dose 8 µg/ml
Escherichia coli [6] = assay: Potentiation of erythromycin-induced antibiotic activity against Escherichia coli ATCC 25922 assessed as MIC fold reduction at 8 ug/ml after 18 hrs by microbroth dilution method; type: functional; settings: dose 8 µg/ml; how it was run: as §1
Staphylococcus aureus = assay: Antibacterial activity against Staphylococcus aureus ATCC 29213 assessed as reduction in bacterial growth after 18 hrs by microbroth dilution method; type: functional
How it was run: (§3)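 CLSI broth microdilution. Overnight cultures were adjusted in saline to 0.5 McFarland, diluted 1:50 in Mueller-Hinton broth (MHB), and inoculated at about 5 × 10^5 CFU/mL. Agents were 2-fold serially diluted in MHB, mixed 1:1 with inoculum, and held at 37 °C for 18 h. MIC was the lowest concentration with no visible turbidity, confirmed at 590 nm.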

[7] = test system: Staphylococcus epidermidis; assay: Antibacterial activity against methicillin-resistant Staphylococcus epidermidis 61589 assessed as reduction in bacterial growth after 18 hrs by microbroth dilution method; type: functional
How it was run: (§4)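 Broth microdilution per CLSI in Mueller-Hinton broth (MHB). Overnight cultures were adjusted to 0.5 McFarland in saline, diluted 1:50 in MHB, and added at about 5 × 10^5 CFU/mL final to equal volumes of 2-fold serial dilutions of agent. Incubation was 18 h at 37 °C. MIC was the lowest concentration with no visible turbidity, confirmed by absorbance at 590 nm.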

Pseudomonas aeruginosa [8] = assay: Potentiation of cefotaxime-induced antibiotic activity against MDR clinical isolate Pseudomonas aeruginosa PA264 assessed as MIC fold reduction at 8 ug/ml after 18 hrs by microbroth dilution method; type: functional, organism-based; settings: dose 8.0 µg/ml; how it was run: as §1
Pseudomonas aeruginosa [9] = assay: Potentiation of ceftazidime-induced antibiotic activity against MDR clinical isolate Pseudomonas aeruginosa PA264 assessed as MIC fold reduction at 8 ug/ml after 18 hrs by microbroth dilution method; type: functional, organism-based; settings: dose 8.0 µg/ml; how it was run: as §1
Pseudomonas aeruginosa [10] = assay: Potentiation of ceftolozane-induced antibiotic activity against MDR clinical isolate Pseudomonas aeruginosa PA264 assessed as MIC fold reduction at 8 ug/ml after 18 hrs by microbroth dilution method; type: functional, organism-based; settings: dose 8.0 µg/ml; how it was run: as §1
Pseudomonas aeruginosa [11] = assay: Potentiation of cefiderocol-induced antibiotic activity against […] Pseudomonas aeruginosa PAO1 assessed as MIC fold reduction at 8 ug/ml after 18 hrs by microbroth dilution method; type: functional, organism-based; settings: dose 8.0 µg/ml; how it was run: as §2
Pseudomonas aeruginosa [12] = assay: Antibacterial activity against MDR clinical isolate Pseudomonas aeruginosa PA101885 assessed as reduction in bacterial growth after 18 hrs by microbroth dilution method; type: functional; how it was run: as §3
Pseudomonas aeruginosa [13] = assay: Antibacterial activity against MDR clinical isolate Pseudomonas aeruginosa PA109084 assessed as reduction in bacterial growth after 18 hrs by microbroth dilution method; type: functional; how it was run: as §3
Pseudomonas aeruginosa [14] = assay: Antibacterial activity against colistin-resistant clinical isolate Pseudomonas aeruginosa PA114228 assessed as reduction in bacterial growth after 18 hrs by microbroth dilution method; type: functional; how it was run: as §4
Pseudomonas aeruginosa [15] = assay: Antibacterial activity against MDR clinical isolate Pseudomonas aeruginosa PA109084 assessed as reduction in bacterial growth after 18 hrs in presence of cefiderocol by microbroth dilution method; type: functional
How it was run: (§5)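 Checkerboard in MHB. Cefiderocol was 2-fold serially diluted along one axis and the adjuvant along the other. Inoculum was prepared from 0.5 McFarland saline suspensions diluted 1:50 in MHB, giving about 5 × 10^5 CFU/mL final. Plates ran 18 h at 37 °C, with turbidity confirmed at 590 nm. FIC = combination MIC ÷ MIC alone for each agent, and FIC index = sum of both. Interpretation: ≤0.5 synergy, >0.5–4 additive, >4 antagonism.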

Pseudomonas aeruginosa [16] = assay: Antibacterial activity against […] Pseudomonas aeruginosa PAO1 assessed as potentiation of cefiderocol antibacterial activity by measuring FIC index after 18 hrs by microbroth dilution method; type: functional; how it was run: as §5
Pseudomonas aeruginosa [17] = assay: Antibacterial activity against MDR clinical isolate Pseudomonas aeruginosa PA264 assessed as potentiation of cefiderocol antibacterial activity by measuring FIC index after 18 hrs by microbroth dilution method; type: functional
How it was run: (§6)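 Checkerboard in MHB (iron-replete, not iron-depleted CAMHB). Cefiderocol was 2-fold serially diluted along one axis and the adjuvant along the other. Inoculum was 0.5 McFarland diluted 1:50, about 5 × 10^5 CFU/mL final. Incubation was 18 h at 37 °C, with turbidity read visually and confirmed at 590 nm. FIC was the MIC in combination over the MIC alone for each agent, and the FIC index was their sum. Cut-offs were ≤0.5 synergy, >0.5–4 additive, >4 antagonism.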

Pseudomonas aeruginosa [18] = assay: Antibacterial activity against colistin-resistant clinical isolate Pseudomonas aeruginosa PA101243 assessed as reduction in bacterial growth by measuring FIC index after 18 hrs by microbroth dilution method; type: functional; how it was run: as §6
Escherichia coli [19] = assay: Antibacterial activity against Escherichia coli 94393 assessed as reduction in bacterial growth after 18 hrs in presence of cefiderocol by microbroth dilution method; type: functional
How it was run: (§7)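 Checkerboard in Mueller-Hinton broth: cefiderocol 2-fold diluted on one axis, adjuvant 2-fold on the other. Overnight cultures were adjusted to 0.5 McFarland in saline, diluted 1:50 in MHB, and inoculated at about 5 × 10^5 CFU/mL. Incubation was 18 h at 37 °C. Turbidity was read visually and confirmed at 590 nm. FIC index = FIC of antibiotic + FIC of adjuvant; ≤0.5 synergy, >4 antagonism.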

Escherichia coli [20] = assay: Antibacterial activity against Escherichia coli 94393 assessed as potentiation of cefiderocol antibacterial activity by measuring FIC after 18 hrs by microbroth dilution method; type: functional; how it was run: as §7
Pseudomonas aeruginosa [21] = assay: Potentiation of moxifloxacin-induced antibiotic activity against Pseudomonas aeruginosa PA264 assessed as MIC fold reduction in ID-CAMHB condition at 8 ug/ml after 18 hrs by microbroth dilution method; type: functional, organism-based; settings: dose 8.0 µg/ml

NC[C@H]1O[C@H](O[C@H]2[C@H](OCCCCc3cn(-c4ccc(NC(=O)c5cc(Cl)ccc5O)cc4)nn3)[C@@H](O[C@H]3O[C@H](CO)[C@@H](O)[C@H](N)[C@H]3O)[C@H](N)C[C@@H]2N)[C@H](N)C[C@@H]1O was tested, and the “fold change (FC)” value (Acinetobacter baumannii) was 4, the “fold change (FC)” value (Pseudomonas aeruginosa [1]) was 4 and the “fold change (FC)” value (Escherichia coli [2]) was 4. The “fold change (FC)” value (Pseudomonas aeruginosa [3]) was 4, the “fold change (FC)” value (Pseudomonas aeruginosa [4]) was 4 and the “fold change (FC)” value (Pseudomonas aeruginosa [5]) was 4. For the same compound, the “fold change (FC)” value (Escherichia coli [6]) was 4, the MIC (Staphylococcus aureus) was > 128 µg/mL and the MIC [7] was 128 µg/mL (≈ 153 µM). For the same compound, the Activity (Pseudomonas aeruginosa [8]) was “Active”, the Activity (Pseudomonas aeruginosa [9]) was “Active” and the Activity (Pseudomonas aeruginosa [10]) was “Active”. The Activity (Pseudomonas aeruginosa [11]) was “Active”, the MIC (Pseudomonas aeruginosa [12]) was > 128 µg/mL and the MIC (Pseudomonas aeruginosa [13]) was > 128 µg/mL. The MIC (Pseudomonas aeruginosa [14]) was 32 µg/mL (≈ 38.3 µM), the MIC (Pseudomonas aeruginosa [15]) was 0.5 µg/mL and the FIC (Pseudomonas aeruginosa [16]) was 0.258. For the same compound, the FIC (Pseudomonas aeruginosa [17]) was 0.125, the FIC (Pseudomonas aeruginosa [18]) was 0.125 and the MIC (Escherichia coli [19]) was 1 µg/mL. For the same compound, the FIC (Escherichia coli [20]) was 0.25 and the Activity (Pseudomonas aeruginosa [21]) was “Active”.
